Sampled rows, rich in hits. Any-hit rate of the full collection: about 2.9%.
CHO-K1 Ca antag = counter-screen for M1 antagonists: effect in parental CHO-K1 cells; 360,000 tested, 0.6% active; inhibition, % at 3 µM; ATP-induced calcium, Fluo-8 fluorescence;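 active means inhibition above a per-plate cutoff, the plate's mean sample inhibition plus 3 SD, cut at about 24% in these data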
OX1R antag-1 = OX1R (HCRTR1) antagonists, primary screen, fluorescence, CHO/OX1R cells, Fluo-8 calcium, orexin A. Orexin/Hypocretin receptor type 1 (Homo sapiens), O43613. Fluo-8 calcium fluorescence. inhibition, % at 5 µM. 330,000 tested, 0.43% active;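 active means inhibition above its plate's threshold, mean inhibition of all tested compounds on the plate plus 3 SD, cut at about 37% in these data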
Target sequence (O43613 whole entry, looked up): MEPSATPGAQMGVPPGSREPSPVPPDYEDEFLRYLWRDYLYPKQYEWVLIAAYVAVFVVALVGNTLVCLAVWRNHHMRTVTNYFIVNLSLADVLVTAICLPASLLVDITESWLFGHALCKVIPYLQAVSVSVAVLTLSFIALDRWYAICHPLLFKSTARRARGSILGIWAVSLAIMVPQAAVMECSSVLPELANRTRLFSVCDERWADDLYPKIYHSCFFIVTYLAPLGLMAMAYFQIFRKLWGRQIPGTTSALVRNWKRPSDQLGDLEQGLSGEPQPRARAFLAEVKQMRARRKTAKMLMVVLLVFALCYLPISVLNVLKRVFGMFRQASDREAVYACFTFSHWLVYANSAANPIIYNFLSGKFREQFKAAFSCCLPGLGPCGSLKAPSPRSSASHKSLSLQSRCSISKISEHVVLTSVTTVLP
OX1R antag-2 = antagonists of human orexin 1 receptor (OX1R); Orexin/Hypocretin receptor type 1 (Homo sapiens), O43613; OX1R-expressing cells, FRET antagonist read-out; inhibition, % at 6.6 µM; 330,000 tested, 1.8% active; AID 485270, 2010; in the data active means inhibition mostly above about 38%, no sharp cut-off; inactive means mostly below about 40%
CHO-K1 Ca ag = counter-screen for M1 agonists: effect in parental CHO-K1 cells; Fluo-8 calcium fluorescence; scaled to maximal ATP response, vehicle zero; activation, % at 3 µM; 360,000 tested, 0.48% active; AID 602248, 2012; in the data active means activation above about 15%;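 further: untransfected CHO-K1 host cells lacking M1 receptor as counterscreen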
CHO parental Ca = ATP-evoked calcium signal inhibitors, parental CHO, primary screen, counter-screen for OX1R antagonist project, cell-based, fluorescence, Fluo-8 calcium dye; inhibition, % at 5.6 µM; AID 463079, 2010; 330,000 tested, 0.63% active; parental CHO-K1, ATP-induced calcium, Fluo-8 fluorescence;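 active means inhibition above that plate's mean sample inhibition plus 3 SD, cut at about 26% in these data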
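Material: Parental CHO cells | Reagent: ATP | Compound dosing: Single nominal dose of 5.6 µM per compound | Detection: Intracellular calcium via Fluo-8 no-wash fluorescent dye | Read-out: % inhibition of ATP-induced calcium mobilization | Benchmarks: Low control ATP plus DMSO, high control DMSO only | Replicates: Singlicate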
M1 PAM parental = nonselective calcium activators in parental CHO-K1 cells, primary screen, counter-screen for M1 PAM project, cell-based, Fluo-8 calcium fluorescence, full deck, 1536-well; ATP EC20; 0% at ATP EC20, 100% at ATP max; activation, % at 3 µM; 360,000 tested, 0.02% active;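 active means activation above the run cutoff, the mean activation of all test compounds plus 3 SD, cut at about 40% in these data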;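 further: peak over basal fluorescence ratio in a 140 s read after ATP addition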
OX1R Ca confirm = OX1R (HCRTR1) antagonists, confirmation, fluorescence, CHO/OX1R cells, Fluo-8 calcium, orexin A. orexin A calcium Fluo-8 fluorescence. 1,100 tested, 38% active. shares compounds with OX1R antag-1. inhibition, % at 5 µM; in the data active means inhibition above about 29%
CHO Ca counter = ATP-evoked calcium inhibition in parental CHO, counter-screen for OX1R antagonist project, cell-based, fluorescence, CHO-K1, triplicate | shares compounds with OX1R antag-1 | ATP-induced calcium, Fluo-8 fluorescence | inhibition, % at 5.6 µM | 1,100 tested, 9.3% active | AID 492965, 2010;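 active means inhibition above a per-plate limit, the mean inhibition of that plate's test compounds plus 3 SD, cut at about 25% in these data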
OX1R HTRF conf = OX1R (HCRTR1) antagonists, confirmation, cell-based, HTRF; shares compounds with OX1R antag-2; OX1R-expressing cells, HTRF antagonist assay; inhibition, % at 6.6 µM; 1,800 tested, 49% active; AID 492964, 2010; in the data active means inhibition above about 55%;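 further: CHO cells expressing OX1R stimulated with orexin A at about EC80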
CHO-K1 HTRF = signal inhibition in parental CHO-K1 cells, counter-screen for OX1R antagonist project, cell-based, HTRF; shares compounds with OX1R antag-2; inhibition, % at 6.6 µM; 1,800 tested, 48% active; HTRF counterscreen; AID 493232, 2011; in the data active means inhibition above about 17%
Of the large screens only hits and unclear results are named; the others gave an inactive call (follow-up assays come after a bar, where shown).

COc1cccc(C(=O)NCCS(=O)(=O)N(C)Cc2ccccc2)c1	none
COC(=O)[C@H](Cc1ccccc1)NC(=O)/C=C/[C@H]1O[C@@H](n2cc(C)c(=O)[nH]c2=O)C[C@@H]1O	none (no result: OX1R antag-1, OX1R antag-2, CHO parental Ca)
COc1ccc(C2C(C(=O)c3ccco3)=C(O)C(=O)N2CC2CCCO2)c(OC)c1 (stereo not drawn)	none
Cc1nnsc1C(=O)NNS(=O)(=O)c1ccccc1	none
Cc1cc(O)cc2c(=O)c3ccccc3sc12	OX1R antag-1 52.3, OX1R antag-2 86.2 | OX1R Ca confirm 55.9 | CHO Ca counter inactive | OX1R HTRF conf 92.0 | CHO-K1 HTRF inactive
Cc1cccc(NC(=O)C2CCN(S(=O)(=O)c3cccc4nsnc34)CC2)n1	none
CCOCCCNC(=O)C1CCCN(S(=O)(=O)c2cccc3nsnc23)C1 (stereo not drawn)	none
Cc1cccc2sc(NC(=O)CCNS(=O)(=O)c3cccs3)nc12	none | OX1R Ca confirm inactive | CHO Ca counter inactive
CN(Cc1c(C(=O)N/N=C/c2cccc(O)c2)nnn1-c1nonc1N)c1ccccc1	OX1R antag-1 84, OX1R antag-2 87 | OX1R Ca confirm 71 | CHO Ca counter inactive | OX1R HTRF conf 88 | CHO-K1 HTRF inactive
CC1CC(C)CN(CCCNC(=O)c2nn(C)c3c2CS(=O)(=O)c2ccccc2-3)C1 (stereo not drawn)	none
Cc1c(C(=O)NCc2cccc(C(F)(F)F)c2)sc(=O)n1Cc1ccc(C(=O)N(C)C)cc1	none (no result: OX1R antag-1, OX1R antag-2, CHO parental Ca)
O=C(CN1CCN(C(=O)CCC(=O)N2CCC(c3ccccc3)=N2)CC1)Nc1ccc(F)cc1	none (no result: OX1R antag-1, OX1R antag-2, CHO parental Ca)
Cc1sc(NC(=O)Cn2[nH]c(=O)c3ccccc3c2=O)nc1-c1ccccc1	OX1R antag-1 38.6, OX1R antag-2 74.4 | OX1R Ca confirm 42.6 | CHO Ca counter inactive | OX1R HTRF conf 75.9 | CHO-K1 HTRF inactive
C=CCSC1=C(C#N)C(c2ccccc2Cl)C(C(=O)c2cccs2)C(O)(C(F)(F)F)N1 (stereo not drawn)	OX1R antag-1 41.8, OX1R antag-2 103.6 | OX1R Ca confirm 79.0 | CHO Ca counter inactive | OX1R HTRF conf 88.7 | CHO-K1 HTRF inactive
O=C(Nc1nnc(SCc2ccccc2)s1)C1=COCCO1	none
CCSC1=C(C#N)C(c2ccccc2Cl)CC(=O)N1 (stereo not drawn)	none
COC(=O)c1c(O)cc(C(C)(C)C)n(-c2ccc(F)cc2)c1=O	none
CC(C)COC(=O)N(C)C[C@@H]1OCc2cnnn2CCCC(=O)N([C@H](C)CO)C[C@H]1C	none (no result: OX1R antag-1, OX1R antag-2, CHO parental Ca)
Cc1cccc(/C=N/NC(=O)c2cc3c(s2)-c2ccccc2CC3)c1	OX1R antag-1 81, OX1R antag-2 87 | OX1R Ca confirm 92 | CHO Ca counter inactive | OX1R HTRF conf 85 | CHO-K1 HTRF inactive
CCCCc1ccc(S(=O)(=O)NCCc2ccncc2)cc1	OX1R antag-2 76 | OX1R Ca confirm inactive | CHO Ca counter inactive | OX1R HTRF conf inactive | CHO-K1 HTRF inactive
O=C(C1CCCN(S(=O)(=O)c2cccc3nsnc23)C1)N1CCc2ccccc21 (stereo not drawn)	OX1R antag-2 103 | OX1R Ca confirm inactive | CHO Ca counter inactive | OX1R HTRF conf inactive | CHO-K1 HTRF inactive
Cc1ccc(-c2c(C(=O)N/N=C/c3cccc(Cl)c3)nnn2-c2nonc2N)cc1	none
C/C(=N\NC(=O)c1nnn(-c2nonc2N)c1CN(C)c1ccccc1)c1cccs1	OX1R antag-2 53 | OX1R Ca confirm inactive | CHO Ca counter inactive | OX1R HTRF conf 79 | CHO-K1 HTRF inactive
COc1ccccc1C(=O)NCCc1c(C)[nH]c2c(C)ccc(F)c12	OX1R antag-2 50 | OX1R Ca confirm inactive | CHO Ca counter inactive | OX1R HTRF conf inactive | CHO-K1 HTRF inactive
Cc1ccsc1/C=N/N=C1\C(=O)Nc2ccccc21	OX1R antag-2 91 | OX1R Ca confirm 36 | CHO Ca counter inactive | OX1R HTRF conf 93 | CHO-K1 HTRF inactive
COc1ccc(S(=O)(=O)N2CCN3CCCC3C2)cc1 (stereo not drawn)	none
Cc1ccc(SCc2c(C(=O)N/N=C/c3ccc4c(c3)OCO4)nnn2-c2nonc2N)cc1	OX1R antag-2 60 | OX1R Ca confirm inactive | CHO Ca counter inactive | OX1R HTRF conf 82 | CHO-K1 HTRF inactive
Cc1cccc(-c2cc3nc(-c4ccccc4)cc(N4CCC5(CC4)OCCO5)n3n2)c1	OX1R antag-1 47.3, OX1R antag-2 63.7 | OX1R Ca confirm inactive | CHO Ca counter inactive | OX1R HTRF conf 69.5 | CHO-K1 HTRF inactive
OCCN(CC(O)Cn1ccc2ccccc21)CC(O)Cn1ccc2ccccc21 (stereo not drawn)	none | OX1R Ca confirm inactive | CHO Ca counter inactive
CCSC1=C(C#N)C(c2ccccc2Cl)C(C(=O)c2cccs2)C(O)(C(F)(F)F)N1 (stereo not drawn)	OX1R antag-1 94.5, OX1R antag-2 95.2 | OX1R Ca confirm 77.2 | CHO Ca counter inactive | OX1R HTRF conf 89.0 | CHO-K1 HTRF inactive
Cc1ccc(/C=N/NC(=O)c2nnn(-c3nonc3N)c2CN(C)c2ccccc2)s1	OX1R antag-2 79 | OX1R Ca confirm inactive | CHO Ca counter inactive | OX1R HTRF conf 86 | CHO-K1 HTRF inactive
CCN(CC)c1ccc(NC(=O)Cn2c(C(C)NC(=O)c3ccccc3)nc3ccccc32)cc1 (stereo not drawn)	OX1R antag-1 53.7, OX1R antag-2 92.7 | OX1R Ca confirm 61.5 | CHO Ca counter inactive | OX1R HTRF conf 88.2 | CHO-K1 HTRF inactive
Cn1ccc2c(-c3ccc(F)cc3)cc3c(c21)C1CCC3C1 (stereo not drawn)	none (no result: OX1R antag-1, OX1R antag-2, CHO parental Ca)

Compound activity from PubChem BioAssay.
